Source: ChEMBL document CHEMBL5335845, “Discovery of GLPG2737, a Potent Type 2 Corrector of CFTR for the Treatment of Cystic Fibrosis in Combination with a Potentiator and a Type 1 Co-corrector” (J Med Chem, 2024)
In brackets after ≈: the same amount, converted by molar mass.

What was measured:
[1] = Metabolic stability in dog hepatocyte assessed as unbound intrinsic clearance at 1 uM incubated for 180 mins by LC-MS/MS analysis; type: ADME, cell-based, Canis lupus familiaris; settings: hepatocytes, 3 h
[2] = Metabolic stability in human hepatocyte assessed as unbound intrinsic clearance at 1 uM incubated for 180 mins by LC-MS/MS analysis; type: ADME, cell-based; settings: hepatocytes, 3 h
[3] = Plasma clearance in Sprague-Dawley rat at 5 mg/kg, po or 0.1 mg/kg, iv measured upto 24 hrs by LC-MS/MS analysis; type: ADME, organism-based; settings: in vivo
Method in brief: (§1)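 Male Sprague–Dawley rats (6–8 weeks), iv tail-vein bolus 0.1 mg/kg in PEG200/water 60/40, or oral gavage 5 mg/kg suspension in 0.5% MC after ≥12 h fast; plasma (Li-heparin) sampled to 24 h, n = 3 per route, LC-MS/MS; noncompartmental analysis.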

[4] = Metabolic stability in rat hepatocyte assessed as unbound intrinsic clearance at 1 uM incubated for 180 mins by LC-MS/MS analysis; type: ADME, cell-based; settings: hepatocytes, 3 h
[5] = Clearance in Sprague-Dawley rat at 1 mg/kg, iv measured after 24 hrs by LC-MS/MS analysis; type: ADME, organism-based; settings: in vivo
[6] = Unbound clearance in Beagle dog at 5 mg/kg, po measured upto 24 hrs by LC-MS/MS analysis; type: ADME, organism-based, Canis lupus familiaris; settings: in vivo
Method in brief: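 Male Beagle dogs (n = 3), iv 10 min […], then after 3-day washout oral gavage 5 or 1 mg/kg in PEG400/0.5% MC or 0.5% MC after ≥12 h fast; jugular or cephalic blood (Li-heparin) to 24 h, plasma by LC-MS/MS.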

[7] = Apparent permeability from apical to basolateral side in MDCKII-MDR1 cells at 10 uM measured after 1 hr by LC-MS/MS analysis; type: ADME, cell-based, Canis lupus familiaris; settings: dog, MDCK-MDR1
[8] = Volume of distribution at steady state in Beagle dog at 5 mg/kg, po or 0.1 mg/kg, iv measured upto 24 hrs by LC-MS/MS analysis; type: ADME, organism-based, Canis lupus familiaris; settings: in vivo
[9] = target: Voltage-gated inwardly rectifying potassium channel KCNH2 (Homo sapiens, UniProt Q12809); test: Inhibition of human ERG by manual patch clamp test; type: toxicity
Chain of Voltage-gated inwardly rectifying potassium channel KCNH2 (Q12809 whole entry): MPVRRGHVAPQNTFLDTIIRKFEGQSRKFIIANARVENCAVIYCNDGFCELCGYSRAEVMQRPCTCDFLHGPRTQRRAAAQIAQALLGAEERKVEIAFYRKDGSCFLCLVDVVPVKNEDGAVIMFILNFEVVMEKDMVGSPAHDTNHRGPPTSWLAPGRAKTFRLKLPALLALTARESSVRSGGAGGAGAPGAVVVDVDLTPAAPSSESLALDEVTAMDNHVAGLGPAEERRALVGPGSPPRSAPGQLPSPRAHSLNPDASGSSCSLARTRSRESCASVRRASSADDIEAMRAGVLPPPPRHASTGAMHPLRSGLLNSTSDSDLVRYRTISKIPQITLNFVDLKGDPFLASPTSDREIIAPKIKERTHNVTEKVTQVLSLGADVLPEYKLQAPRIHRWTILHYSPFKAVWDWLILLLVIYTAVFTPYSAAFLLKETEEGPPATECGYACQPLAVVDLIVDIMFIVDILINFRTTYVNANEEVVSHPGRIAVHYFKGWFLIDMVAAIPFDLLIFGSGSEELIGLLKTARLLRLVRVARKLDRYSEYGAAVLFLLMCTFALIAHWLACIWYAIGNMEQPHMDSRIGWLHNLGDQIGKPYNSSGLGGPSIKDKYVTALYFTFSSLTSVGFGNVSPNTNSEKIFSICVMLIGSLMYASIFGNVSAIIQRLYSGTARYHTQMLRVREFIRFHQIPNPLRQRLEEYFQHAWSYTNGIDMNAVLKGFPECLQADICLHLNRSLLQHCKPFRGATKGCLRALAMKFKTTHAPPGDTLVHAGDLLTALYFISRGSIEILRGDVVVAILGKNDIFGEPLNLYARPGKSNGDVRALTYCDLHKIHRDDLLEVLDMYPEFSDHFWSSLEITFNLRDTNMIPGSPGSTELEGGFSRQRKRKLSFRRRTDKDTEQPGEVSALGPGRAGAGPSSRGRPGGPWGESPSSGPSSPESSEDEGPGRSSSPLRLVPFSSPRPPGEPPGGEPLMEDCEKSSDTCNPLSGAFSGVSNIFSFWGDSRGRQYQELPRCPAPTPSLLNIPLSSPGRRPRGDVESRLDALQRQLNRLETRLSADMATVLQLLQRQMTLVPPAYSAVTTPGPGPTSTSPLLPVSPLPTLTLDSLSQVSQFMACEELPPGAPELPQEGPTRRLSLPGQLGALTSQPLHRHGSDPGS

Cytochrome P450 3A4 [10] = target: T1, Cytochrome P450 3A4 (Homo sapiens, UniProt P08684); test: Induction of CYP3A4 in human hepatocytes assessed as mRNA at 10 uM after 72 hrs by qPCR analysis relative to rifampicin; type: ADME, cell-based, Hepatocyte
T1 sequence (P08684 whole entry): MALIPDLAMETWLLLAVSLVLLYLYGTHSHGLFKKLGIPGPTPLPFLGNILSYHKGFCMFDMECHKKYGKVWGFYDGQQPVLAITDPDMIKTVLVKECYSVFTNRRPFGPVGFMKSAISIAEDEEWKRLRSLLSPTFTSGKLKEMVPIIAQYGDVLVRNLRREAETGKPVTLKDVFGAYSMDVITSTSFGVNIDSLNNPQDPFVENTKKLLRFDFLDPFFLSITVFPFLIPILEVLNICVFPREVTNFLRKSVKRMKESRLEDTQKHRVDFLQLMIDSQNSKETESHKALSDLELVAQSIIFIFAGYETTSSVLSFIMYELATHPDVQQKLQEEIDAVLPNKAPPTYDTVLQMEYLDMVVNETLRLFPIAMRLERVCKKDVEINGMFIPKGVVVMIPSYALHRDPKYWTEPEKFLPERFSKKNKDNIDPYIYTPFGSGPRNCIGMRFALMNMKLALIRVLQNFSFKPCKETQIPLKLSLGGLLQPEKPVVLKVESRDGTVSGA
Method in brief: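 Single-donor cryopreserved human hepatocytes, 0.1 × 10^6 cells/well, exposed to 10 μM compound (0.1% DMSO) in triplicate for 72 h with daily renewal; RNA RT-qPCR for CYP3A4 vs endogenous control, 2^-ΔΔCT relative to vehicle, expressed as % of 10 μM rifampicin.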

[11] = Plasma clearance in Beagle dog iv measured upto 24 hrs by LC-MS/MS analysis
[12] = Unbound clearance in Sprague-Dawley rat at 5 mg/kg, po or 0.1 mg/kg, iv measured upto 24 hrs by LC-MS/MS analysis; type: ADME, organism-based; settings: in vivo; method in brief: as §1
[13] = Thermodynamic solubility of the compound at pH 7.4 measured after 24 hrs by LC-MS/MS analysis; type: physicochemical; settings: buffer, read-out: Therm_solubility
Method in brief: (§2)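 Solid compound at 1 mg/mL in fasted simulated gastric fluid or pH 7.4 buffer, stirred 24 h at room temperature, centrifuged and filtered, diluted and quantified by LC-MS/MS against standard curve.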

[14] = Intestinal permeability across apical to basolateral side in human Caco-2 cells at 10 uM measured after 1 hr by LC-MS/MS analysis; type: ADME, cell-based; settings: read-out: permeability
[15] = Thermodynamic solubility of the compound in fasted simulated gastric fluid measured after 24 hrs by LC-MS/MS analysis; type: physicochemical; settings: read-out: Therm_solubility; method in brief: as §2
[16] = Half life in Beagle dog at 0.1 mg/kg, iv measured upto 24 hrs by LC-MS/MS analysis; type: ADME, organism-based, Canis lupus familiaris; settings: in vivo
[17] = Plasma protein binding in dog at 5 uM measured after 4 hrs under shaking by LC-MS/MS analysis; type: ADME, cell-free, Canis lupus familiaris; settings: read-out: PPB (converted)
Method in brief: (§3)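 Equilibrium dialysis of compound 5 μM (0.5% DMSO) in plasma against PBS pH 7.4, 4 h at 37 °C with shaking; matrix-matched samples, acetonitrile precipitation, LC-MS/MS; % bound from plasma and buffer peak areas.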

Cytochrome P450 3A4 [18] = target: T1, Cytochrome P450 3A4; test: Inhibition of CYP3A4 in human liver microsomes using midazolam as substrate in presence of NADPH by LC/MS/MS analysis; type: ADME, Microsome
Sigma receptor = Sigma receptor (Homo sapiens, UniProt Q99720+Q5BJF2); test: Inhibition of human Sigma receptor; type: protein assay
Method in brief: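 Radioligand binding panel: displacement of cognate radioligand from human H1 or Sigma receptor, IC50 determined.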

Cytochrome P450 3A4 [19] = target: T1, Cytochrome P450 3A4; test: Inhibition of CYP3A4 in human liver microsomes using testosterone as substrate in presence of NADPH by LC/MS/MS analysis; type: ADME, Microsome
[20] = Volume of distribution at steady state in Sprague-Dawley rat at 5 mg/kg, po or 0.1 mg/kg, iv measured upto 24 hrs by LC-MS/MS analysis; type: ADME, organism-based; settings: in vivo; method in brief: as §1
[21] = Plasma protein binding in rat at 5 uM measured after 4 hrs under shaking by LC-MS/MS analysis; type: ADME, cell-free; settings: read-out: PPB (converted); method in brief: as §3
[22] = Plasma protein binding in human at 5 uM measured after 4 hrs under shaking by LC-MS/MS analysis; type: ADME, cell-free; settings: read-out: PPB (converted); method in brief: as §3
[23] = Half life in Sprague-Dawley rat at 0.1 mg/kg, iv measured upto 24 hrs by LC-MS/MS analysis; type: ADME, organism-based; settings: in vivo; method in brief: as §1
[24] = Genotoxicity in Salmonella typhimurium by Ames test; type: toxicity; settings: salmonella enterica subsp. enterica serovar typhimurium
[25] = Metabolic stability in human liver microsomes assessed as unbound intrinsic clearance at 1 uM incubated for 30 mins by LC-MS/MS analysis; type: ADME, Microsome; settings: 0.5 h
[26] = Metabolic stability in rat liver microsomes assessed as unbound intrinsic clearance at 1 uM incubated for 30 mins by LC-MS/MS analysis; type: ADME, Microsome; settings: 0.5 h

CN(C)S(=O)(=O)NC(=O)c1cc(N2CCC(N3CCOCC3)CC2)c2c(C3CCC3)nn(-c3ccc(F)cc3)c2n1
CL free [1]: 31.7 mL/min/kg | CL free [2]: < 11 mL/min/kg | CL [3]: 3.17 mL/min/kg | CL free [4]: 49 mL/min/kg

CS(=O)(=O)NC(=O)c1cc(-c2ccc(N3CCC(C#N)CC3)nc2)c2c(C3CCC3)nn(-c3ccccc3)c2n1
CL [5]: 0.41 mL/min/kg

COC1CCN(c2cc(C(=O)NS(=O)(=O)N(C)C)nc3c2c(C2CCC2)nn3-c2ccc(F)cc2)CC1
CL free [1]: < 24.8 mL/min/kg | CL free [2]: < 12.8 mL/min/kg | CL free [6]: 178 mL/min/kg | Papp A→B at 1 h, 10 µM [7]: 5.45 ×10⁻⁶ cm/s | Vdss [8]: 1.37 L/kg | inhibition (INH) [9]: Not Active | Activity (Cytochrome P450 3A4 [10]): 4% | clearance [11]: 3.5 mL/min/kg | CL [3]: 5.33 mL/min/kg | CL free [12]: 333 mL/min/kg | solubility thermodynamic at 24 h [13]: 9.9 µg/mL (≈ 18.7 µM) | Papp A→B at 1 h, 10 µM [14]: 24.5 ×10⁻⁶ cm/s | solubility thermodynamic at 24 h [15]: 10.9 µg/mL (≈ 20.5 µM) | half-life [16]: 5.4 h | fraction unbound at 4 h, 5 µM [17]: 0.025 | IC50 (Cytochrome P450 3A4 [18]): > 100 µM | IC50 (Sigma receptor): 0.36 µM | IC50 (Cytochrome P450 3A4 [19]): > 100 µM | Vdss [20]: 1.38 L/kg | fraction unbound at 4 h, 5 µM [21]: 0.016 | fraction unbound at 4 h, 5 µM [22]: 0.02 | half-life [23]: 3.45 h | Activity [24]: Non-Toxic | CL free [4]: 66.2 mL/min/kg

Cc1nn(-c2ccccc2)c2nc(C(=O)O)cc(-c3ccc(N4CCOCC4)cc3)c12
CL free [2]: < 45.7 mL/min/kg | CL free [25]: < 28.3 mL/min/kg | CL free [26]: < 43.3 mL/min/kg | CL free [4]: 67 mL/min/kg

COc1ccc(-c2cc(C(=O)O)nc3c2c(C)nn3-c2ccc(C)cc2)cc1
CL free [25]: < 59.8 mL/min/kg | CL free [26]: 182 mL/min/kg | CL free [4]: 263 mL/min/kg

CS(=O)(=O)NC(=O)c1cc(N2CCC(N3CCOCC3)CC2)c2c(C3CCC3)nn(-c3ccc(F)cc3)c2n1
Activity (Cytochrome P450 3A4 [10]): 9% | CL free [4]: < 11.5 mL/min/kg

O=C(O)c1cc(-c2ccc(N3CCOCC3)cc2)c2c(C3CCC3)nn(-c3ccccc3)c2n1
CL [5]: 3.3 mL/min/kg

COc1ccc(-c2cc(C(=O)O)nc3c2c(C)nn3-c2ccccc2)cc1
CL free [25]: 173 mL/min/kg | CL free [26]: 180 mL/min/kg | CL free [4]: 305 mL/min/kg
